Experimental data: ChEMBL document CHEMBL1151761, “Radiohalogenated prostate-specific membrane antigen (PSMA)-based ureas as imaging agents for prostate cancer” (J Med Chem, 2008)

Assays:
[1] = Biodistribution in large intestine of PSMA expressing human PC3 PIP and PSMA deficient human PC3 flu cells xenografted SCID mouse at 2 uCi, iv after 60 mins; type: ADME, organism-based; conditions: in vivo, 1 h
Method in brief: (§1)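 Male SCID mice carried subcutaneous PSMA+ PC-3 PIP (left shoulder) and PC-3 flu (right shoulder) xenografts, 1-5 × 10^6 cells in HBSS, and were used at 3-5 mm tumor diameter. Tail-vein injection of 2 µCi radioligand; four mice per time point, killed by cervical dislocation. %ID/g from a standard dilution of the dose, decay-corrected, mean ± SD; PIP tumor:organ ratios.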

[2] = Biodistribution in PC3 flu tumor of PSMA expressing human PC3 PIP and PSMA deficient human PC3 flu cells xenografted SCID mouse at 2 uCi, iv after 30 mins; type: ADME, organism-based; conditions: in vivo, 0.5 h; method in brief: as §1
[3] = Biodistribution in PC3 flu tumor of PSMA expressing human PC3 PIP and PSMA deficient human PC3 flu cells xenografted SCID mouse at 2 uCi, iv after 60 mins; type: ADME, organism-based; conditions: in vivo, 1 h; method in brief: as §1
[4] = molecular target: T1, Glutamate carboxypeptidase 2 (Homo sapiens, UniProt Q04609); assay: Inhibition of PSMA in human LNCaP cell extract using [3H]NAAG by fluorescence-based assay; type: cell-free
T1 sequence (Q04609 whole entry): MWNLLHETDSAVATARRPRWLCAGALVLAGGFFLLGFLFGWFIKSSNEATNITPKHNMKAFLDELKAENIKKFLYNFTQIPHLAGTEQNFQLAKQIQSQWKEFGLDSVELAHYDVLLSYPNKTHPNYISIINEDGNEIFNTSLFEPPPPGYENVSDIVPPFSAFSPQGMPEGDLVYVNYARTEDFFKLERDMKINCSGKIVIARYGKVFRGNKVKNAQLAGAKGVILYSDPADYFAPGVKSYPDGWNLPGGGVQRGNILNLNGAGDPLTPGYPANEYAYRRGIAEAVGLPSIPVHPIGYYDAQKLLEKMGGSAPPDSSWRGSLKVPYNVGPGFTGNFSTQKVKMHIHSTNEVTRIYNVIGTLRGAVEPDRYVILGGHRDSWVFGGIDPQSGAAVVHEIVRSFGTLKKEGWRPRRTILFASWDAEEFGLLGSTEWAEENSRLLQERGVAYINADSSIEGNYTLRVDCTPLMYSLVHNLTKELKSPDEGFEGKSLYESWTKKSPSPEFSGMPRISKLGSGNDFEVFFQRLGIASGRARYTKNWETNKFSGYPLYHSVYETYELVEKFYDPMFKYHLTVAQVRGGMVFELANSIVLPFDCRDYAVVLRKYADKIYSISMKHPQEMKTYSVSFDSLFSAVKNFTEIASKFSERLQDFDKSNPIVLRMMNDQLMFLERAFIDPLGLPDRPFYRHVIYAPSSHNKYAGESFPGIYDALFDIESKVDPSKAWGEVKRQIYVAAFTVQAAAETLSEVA

[5] = molecular target: T1, Glutamate carboxypeptidase 2; assay: Inhibition of PSMA in human LNCaP cell extract using [3H]NAAG by radiometric assay; type: cell-free
[6] = Biodistribution in large intestine of PSMA expressing human PC3 PIP and PSMA deficient human PC3 flu cells xenografted SCID mouse at 2 uCi, iv after 5 hrs; type: ADME, organism-based; conditions: in vivo; method in brief: as §1
[7] = Biodistribution in PC3 flu tumor of PSMA expressing human PC3 PIP and PSMA deficient human PC3 flu cells xenografted SCID mouse at 2 uCi, iv after 5 hrs; type: ADME, organism-based; conditions: in vivo; method in brief: as §1
[8] = Biodistribution in small intestine of PSMA expressing human PC3 PIP and PSMA deficient human PC3 flu cells xenografted SCID mouse at 2 uCi, iv after 2 hrs; type: ADME, organism-based; conditions: in vivo; method in brief: as §1
[9] = Biodistribution in small intestine of PSMA expressing human PC3 PIP and PSMA deficient human PC3 flu cells xenografted SCID mouse at 2 uCi, iv after 30 mins; type: ADME, organism-based; conditions: in vivo, 0.5 h; method in brief: as §1
[10] = Biodistribution in PC3 flu tumor of PSMA expressing human PC3 PIP and PSMA deficient human PC3 flu cells xenografted SCID mouse at 2 uCi, iv after 2 hrs; type: ADME, organism-based; conditions: in vivo; method in brief: as §1
[11] = Biodistribution in small intestine of PSMA expressing human PC3 PIP and PSMA deficient human PC3 flu cells xenografted SCID mouse at 2 uCi, iv after 60 mins; type: ADME, organism-based; conditions: in vivo, 1 h; method in brief: as §1
[12] = Biodistribution in large intestine of PSMA expressing human PC3 PIP and PSMA deficient human PC3 flu cells xenografted SCID mouse at 2 uCi, iv after 30 mins; type: ADME, organism-based; conditions: in vivo, 0.5 h; method in brief: as §1
[13] = Biodistribution in PC3 PIP tumor of PSMA expressing human PC3 PIP and PSMA deficient human PC3 flu cells xenografted SCID mouse at 2 uCi, iv after 30 mins; type: ADME, organism-based; conditions: in vivo, 0.5 h; method in brief: as §1
[14] = Biodistribution in small intestine of PSMA expressing human PC3 PIP and PSMA deficient human PC3 flu cells xenografted SCID mouse at 2 uCi, iv after 5 hrs; type: ADME, organism-based; conditions: in vivo; method in brief: as §1
[15] = Biodistribution in large intestine of PSMA expressing human PC3 PIP and PSMA deficient human PC3 flu cells xenografted SCID mouse at 2 uCi, iv after 2 hrs; type: ADME, organism-based; conditions: in vivo; method in brief: as §1

For `O=C(O)CC[C@H](NC(=O)N[C@@H](CCCCNC(=O)c1cncc([125I])c1)C(=O)O)C(=O)O`, which Drug uptake [1] is on record?
The Drug uptake was 0.6 % ID/g.

And the Drug uptake [2]?
Its Drug uptake is 0.8 % ID/g.

What about the Drug uptake [3] of the same compound?
The Drug uptake was 0.6 % ID/g.

Which results are given for `O=C(O)CC[C@H](NC(=O)N[C@@H](CCCCNC(=O)c1ccc(F)cc1)C(=O)O)C(=O)O`?
Ki [4]: 0.194 nM; Ki [5]: 0.256 nM

What does the source list for `O=C(O)CC[C@H](NC(=O)N[C@@H](CCCCNC(=O)c1ccc([125I])cc1)C(=O)O)C(=O)O`?
Drug uptake [6]: 0.7 % ID/g; Drug uptake [7]: 0.6 % ID/g; Drug uptake [8]: 1.5 % ID/g; Drug uptake [9]: 4.9 % ID/g; Drug uptake [10]: 0.7 % ID/g; Drug uptake [11]: 3.8 % ID/g; Drug uptake [12]: 1.4 % ID/g; Drug uptake [1]: 1 % ID/g; Drug uptake [2]: 1.8 % ID/g; Drug uptake [3]: 1.2 % ID/g; Drug uptake [13]: 8.8 % ID/g; Drug uptake [14]: 1.5 % ID/g; Drug uptake [15]: 0.6 % ID/g
